In ChEMBL document CHEMBL1154983, “Arylpiperazine-containing pyrrole 3-carboxamide derivatives targeting serotonin 5-HT(2A), 5-HT(2C), and the serotonin transporter as a potential antidepressant” (Bioorg Med Chem Lett, 2010):
pIC50: −log10 of the molar value.

Tests used:
[1] = system: Mus musculus; assay: Antidepressant activity in mouse assessed as decrease in duration of immobility at 100 mg/kg, po during final 5 mins of the 6 mins session by forced swimming test; format: functional; design: scale not given: the % may be the effect or the level left
Procedure, shortened: (§1)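 Mice swam 10 min in a 25-cm glass cylinder (10 cm diameter) holding 15 cm of water at 23 1 °C. Twenty-four hours later, drug was given po 60 min before retesting. Immobility (floating upright with only small movements keeping head above water) was totalled over the last 5 min of the 6-min test.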

[2] = system: Mus musculus; assay: Antidepressant activity in mouse assessed as decrease in duration of immobility at 10 mg/kg, po during final 5 mins of the 6 mins session by forced swimming test; format: functional; design: scale not given: the % may be the effect or the level left; procedure, shortened: as §1
[3] = biological target: T1, 5-hydroxytryptamine receptor 1A (Homo sapiens, UniProt P08908); assay: Inhibition of 5HT1A receptor
T1 sequence (P08908 whole entry): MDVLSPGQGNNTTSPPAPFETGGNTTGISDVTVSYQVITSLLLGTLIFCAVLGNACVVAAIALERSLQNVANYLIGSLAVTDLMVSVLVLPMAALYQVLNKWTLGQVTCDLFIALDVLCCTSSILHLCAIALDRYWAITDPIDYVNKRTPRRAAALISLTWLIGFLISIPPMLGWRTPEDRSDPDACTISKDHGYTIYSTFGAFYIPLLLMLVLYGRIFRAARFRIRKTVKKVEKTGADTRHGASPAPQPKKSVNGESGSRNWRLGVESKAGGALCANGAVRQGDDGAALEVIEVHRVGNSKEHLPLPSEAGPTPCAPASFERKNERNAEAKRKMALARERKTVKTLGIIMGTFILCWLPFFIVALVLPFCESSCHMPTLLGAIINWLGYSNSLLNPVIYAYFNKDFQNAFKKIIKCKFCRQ

[4] = biological target: 5-hydroxytryptamine receptor 6 (Homo sapiens, UniProt P50406); assay: Inhibition of 5HT6 receptor
Sequence of 5-hydroxytryptamine receptor 6 (P50406 whole entry): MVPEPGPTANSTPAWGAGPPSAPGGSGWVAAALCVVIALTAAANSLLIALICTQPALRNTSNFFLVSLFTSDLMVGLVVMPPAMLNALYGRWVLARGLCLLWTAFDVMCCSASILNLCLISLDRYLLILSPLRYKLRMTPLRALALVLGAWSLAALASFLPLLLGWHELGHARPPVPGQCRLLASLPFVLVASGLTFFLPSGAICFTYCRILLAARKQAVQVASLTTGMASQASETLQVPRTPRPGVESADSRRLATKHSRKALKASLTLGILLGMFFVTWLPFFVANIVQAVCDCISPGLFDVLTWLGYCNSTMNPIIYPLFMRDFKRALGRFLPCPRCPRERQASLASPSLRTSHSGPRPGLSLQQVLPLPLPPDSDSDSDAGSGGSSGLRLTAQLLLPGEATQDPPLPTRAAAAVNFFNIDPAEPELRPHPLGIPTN

[5] = biological target: 5-hydroxytryptamine receptor 7 (Homo sapiens, UniProt P34969); assay: Inhibition of 5HT7 receptor
Sequence of 5-hydroxytryptamine receptor 7 (P34969 whole entry): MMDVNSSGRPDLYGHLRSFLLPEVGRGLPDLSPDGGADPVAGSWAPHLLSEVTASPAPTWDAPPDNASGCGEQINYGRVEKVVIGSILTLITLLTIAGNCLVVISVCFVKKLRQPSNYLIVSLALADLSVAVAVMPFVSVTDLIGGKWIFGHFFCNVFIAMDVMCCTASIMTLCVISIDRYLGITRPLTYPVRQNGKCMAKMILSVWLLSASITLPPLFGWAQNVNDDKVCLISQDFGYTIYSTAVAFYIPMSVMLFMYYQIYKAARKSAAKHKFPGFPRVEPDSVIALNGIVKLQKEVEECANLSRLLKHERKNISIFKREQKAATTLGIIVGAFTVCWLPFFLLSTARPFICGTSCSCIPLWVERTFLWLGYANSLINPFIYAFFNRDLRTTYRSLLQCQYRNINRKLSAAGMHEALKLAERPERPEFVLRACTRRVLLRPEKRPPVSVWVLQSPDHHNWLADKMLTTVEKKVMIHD

[6] = biological target: D(2) dopamine receptor (Homo sapiens, UniProt P14416); assay: Inhibition of dopamine D2 receptor
Sequence of D(2) dopamine receptor (P14416 whole entry): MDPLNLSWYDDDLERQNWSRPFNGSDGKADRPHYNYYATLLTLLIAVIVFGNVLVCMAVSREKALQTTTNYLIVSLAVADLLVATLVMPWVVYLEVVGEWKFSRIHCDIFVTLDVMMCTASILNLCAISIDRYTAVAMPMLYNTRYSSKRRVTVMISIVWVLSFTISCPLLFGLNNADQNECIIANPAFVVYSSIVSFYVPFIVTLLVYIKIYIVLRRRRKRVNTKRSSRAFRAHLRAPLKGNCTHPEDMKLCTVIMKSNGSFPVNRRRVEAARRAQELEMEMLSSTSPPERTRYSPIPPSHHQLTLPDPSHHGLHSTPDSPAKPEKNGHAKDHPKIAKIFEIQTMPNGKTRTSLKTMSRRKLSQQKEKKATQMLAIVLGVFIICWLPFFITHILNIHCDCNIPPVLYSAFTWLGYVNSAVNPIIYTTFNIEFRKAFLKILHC

[7] = biological target: D(3) dopamine receptor (Homo sapiens, UniProt P35462); assay: Inhibition of dopamine D3 receptor
Sequence of D(3) dopamine receptor (P35462 whole entry): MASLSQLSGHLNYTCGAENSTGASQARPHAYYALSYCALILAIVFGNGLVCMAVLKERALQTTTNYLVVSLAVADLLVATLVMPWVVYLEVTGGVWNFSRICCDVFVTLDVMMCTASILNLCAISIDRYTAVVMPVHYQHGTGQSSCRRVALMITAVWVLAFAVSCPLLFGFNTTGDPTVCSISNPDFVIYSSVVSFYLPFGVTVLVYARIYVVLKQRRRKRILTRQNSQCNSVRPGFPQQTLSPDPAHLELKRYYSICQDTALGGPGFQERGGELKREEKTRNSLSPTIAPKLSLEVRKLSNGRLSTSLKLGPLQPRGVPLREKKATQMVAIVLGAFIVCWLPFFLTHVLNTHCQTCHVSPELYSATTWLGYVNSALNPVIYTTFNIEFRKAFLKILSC

[8] = biological target: T2, D(4) dopamine receptor (Homo sapiens, UniProt P21917); assay: Inhibition of dopamine D4 receptor
T2 sequence (P21917 whole entry): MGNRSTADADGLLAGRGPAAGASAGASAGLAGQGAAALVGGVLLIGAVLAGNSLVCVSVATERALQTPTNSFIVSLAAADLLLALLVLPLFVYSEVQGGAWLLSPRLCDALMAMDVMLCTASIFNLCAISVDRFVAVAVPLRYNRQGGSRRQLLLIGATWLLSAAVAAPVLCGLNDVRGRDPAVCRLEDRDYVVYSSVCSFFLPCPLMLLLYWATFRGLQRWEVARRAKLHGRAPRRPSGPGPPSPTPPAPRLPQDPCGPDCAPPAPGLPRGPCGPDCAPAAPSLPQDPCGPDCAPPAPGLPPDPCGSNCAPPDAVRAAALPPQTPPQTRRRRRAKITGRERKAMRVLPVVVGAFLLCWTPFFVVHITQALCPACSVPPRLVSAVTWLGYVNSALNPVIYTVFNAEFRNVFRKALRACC

[9] = biological target: T3, Cytochrome P450 1A2 (Homo sapiens, UniProt P05177); assay: Inhibition of CYP1A2; format: ADME
T3 sequence (P05177 whole entry): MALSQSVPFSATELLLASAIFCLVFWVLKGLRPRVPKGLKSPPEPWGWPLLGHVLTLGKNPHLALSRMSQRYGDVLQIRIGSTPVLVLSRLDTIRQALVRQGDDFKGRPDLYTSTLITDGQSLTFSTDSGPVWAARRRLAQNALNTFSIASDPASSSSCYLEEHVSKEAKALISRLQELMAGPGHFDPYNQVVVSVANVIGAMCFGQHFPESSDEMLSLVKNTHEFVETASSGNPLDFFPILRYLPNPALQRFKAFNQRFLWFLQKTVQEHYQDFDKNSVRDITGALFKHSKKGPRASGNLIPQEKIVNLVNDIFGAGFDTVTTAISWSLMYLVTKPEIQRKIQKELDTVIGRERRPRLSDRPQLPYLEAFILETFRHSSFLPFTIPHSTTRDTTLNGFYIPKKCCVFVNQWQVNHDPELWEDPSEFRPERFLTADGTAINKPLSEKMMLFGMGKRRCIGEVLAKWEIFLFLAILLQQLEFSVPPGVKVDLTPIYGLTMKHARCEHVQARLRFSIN

[10] = biological target: Cytochrome P450 2D6 (Homo sapiens, UniProt P10635); assay: Inhibition of CYP2D6; format: ADME
Sequence of Cytochrome P450 2D6 (P10635 whole entry): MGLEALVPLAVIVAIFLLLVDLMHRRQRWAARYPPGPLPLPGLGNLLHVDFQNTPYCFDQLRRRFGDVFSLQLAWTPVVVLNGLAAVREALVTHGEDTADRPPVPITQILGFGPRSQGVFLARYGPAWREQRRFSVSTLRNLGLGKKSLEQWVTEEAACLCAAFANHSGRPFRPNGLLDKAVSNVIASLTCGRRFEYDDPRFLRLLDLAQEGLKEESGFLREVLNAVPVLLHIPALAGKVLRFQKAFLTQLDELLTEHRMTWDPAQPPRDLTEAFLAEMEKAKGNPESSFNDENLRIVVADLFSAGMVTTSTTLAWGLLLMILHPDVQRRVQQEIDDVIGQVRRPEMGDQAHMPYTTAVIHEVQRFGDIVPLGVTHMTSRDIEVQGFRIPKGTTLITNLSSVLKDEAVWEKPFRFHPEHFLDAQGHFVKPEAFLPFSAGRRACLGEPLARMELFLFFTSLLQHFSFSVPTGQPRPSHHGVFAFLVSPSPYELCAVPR

[11] = biological target: Cytochrome P450 3A4 (Homo sapiens, UniProt P08684); assay: Inhibition of CYP3A4; format: ADME
Sequence of Cytochrome P450 3A4 (P08684 whole entry): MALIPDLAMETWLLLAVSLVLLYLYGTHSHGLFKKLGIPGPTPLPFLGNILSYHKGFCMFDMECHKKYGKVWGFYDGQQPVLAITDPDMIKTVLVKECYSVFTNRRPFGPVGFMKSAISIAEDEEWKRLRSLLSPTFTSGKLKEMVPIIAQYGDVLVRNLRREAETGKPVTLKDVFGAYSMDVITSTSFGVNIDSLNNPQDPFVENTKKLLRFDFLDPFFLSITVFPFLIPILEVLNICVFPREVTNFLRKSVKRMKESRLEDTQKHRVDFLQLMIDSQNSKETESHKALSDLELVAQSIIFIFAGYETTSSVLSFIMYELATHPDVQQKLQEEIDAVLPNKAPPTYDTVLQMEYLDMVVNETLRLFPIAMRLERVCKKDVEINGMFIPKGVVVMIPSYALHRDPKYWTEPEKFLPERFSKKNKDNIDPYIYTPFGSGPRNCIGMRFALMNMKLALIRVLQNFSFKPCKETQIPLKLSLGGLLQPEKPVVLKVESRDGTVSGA

[12] = biological target: Cytochrome P450 2C9 (Homo sapiens, UniProt P11712); assay: Inhibition of CYP2C9; format: ADME
Sequence of Cytochrome P450 2C9 (P11712 whole entry): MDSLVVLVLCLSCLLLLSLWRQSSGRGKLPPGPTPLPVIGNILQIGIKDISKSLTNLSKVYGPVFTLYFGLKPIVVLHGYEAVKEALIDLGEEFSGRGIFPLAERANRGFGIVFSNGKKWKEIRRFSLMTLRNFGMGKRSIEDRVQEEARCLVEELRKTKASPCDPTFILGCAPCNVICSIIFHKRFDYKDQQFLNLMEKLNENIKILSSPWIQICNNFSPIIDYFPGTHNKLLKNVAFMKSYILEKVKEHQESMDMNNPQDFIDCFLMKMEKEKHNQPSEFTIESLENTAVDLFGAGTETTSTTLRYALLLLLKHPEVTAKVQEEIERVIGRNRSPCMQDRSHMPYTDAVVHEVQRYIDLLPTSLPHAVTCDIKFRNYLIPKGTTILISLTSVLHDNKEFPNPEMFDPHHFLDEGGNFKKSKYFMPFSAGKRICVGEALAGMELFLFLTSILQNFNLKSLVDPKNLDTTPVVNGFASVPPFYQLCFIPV

Cc1c(C(=O)NCCCN2CCN(c3cccc(Cl)c3Cl)CC2)cc(-c2ccccc2)n1C
Activity [1]: <25% | Activity [2]: 80% | pIC50 [3]: 7.27 | pIC50 [4]: 6.15 | pIC50 [5]: 6.48 | pIC50 [6]: 5.59 | pIC50 [7]: 6.04 | pIC50 [8]: 6.01 | pIC50 [9]: < 4.70 | pIC50 [10]: < 4.70 | pIC50 [11]: < 4.70 | pIC50 [12]: 5.01
